RGS7-Gao: regulators of human RGS7-Galphao interaction; P09471; Multiplexed bead flow cytometry, RGS7-Galphao binding; actives lie on both sides; binding response (% of control), % at 10 µM; hit rate 0.35% among 220,000; in the data active = binding response below about 49% or above about 150%; inconclusive = no clear call, values can overlap the other calls; inactive = in between;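 note: fluorescent Galphao held in activated GDP-AlF4 state binding bead-coupled RGS7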
RGS16-Gao: modulates binding between human RGS16 and Galphao. hit rate 0.38% among 220,000. O15492+P09471. bead-based flow cytometry RGS16-Galphao binding, fluorescence; actives lie on both sides. binding response (% of control), % at 10 µM;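 note: Galphao activated by GDP with aluminum fluoride before binding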
Target sequence (O15492 whole entry, looked up): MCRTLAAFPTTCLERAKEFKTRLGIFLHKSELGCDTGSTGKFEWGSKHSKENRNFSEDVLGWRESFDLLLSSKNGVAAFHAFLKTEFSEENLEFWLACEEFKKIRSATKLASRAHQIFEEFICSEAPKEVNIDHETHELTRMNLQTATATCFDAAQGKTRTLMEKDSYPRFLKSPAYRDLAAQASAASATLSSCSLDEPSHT
Target sequence (P09471 whole entry, looked up): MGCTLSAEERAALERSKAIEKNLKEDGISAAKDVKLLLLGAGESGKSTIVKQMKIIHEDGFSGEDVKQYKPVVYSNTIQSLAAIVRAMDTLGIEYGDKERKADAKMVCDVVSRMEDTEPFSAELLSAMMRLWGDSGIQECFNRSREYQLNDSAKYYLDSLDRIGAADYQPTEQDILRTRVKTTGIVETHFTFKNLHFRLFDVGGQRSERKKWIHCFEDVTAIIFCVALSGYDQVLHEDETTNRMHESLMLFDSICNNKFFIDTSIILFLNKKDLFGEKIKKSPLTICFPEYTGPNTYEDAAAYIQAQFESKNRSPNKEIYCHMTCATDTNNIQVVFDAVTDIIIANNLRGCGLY
Biofilm kill mix: mixtures killing C. albicans biofilm; C. albicans biofilm persisters + clotrimazole, fluorescence viability; primary screen in compound mixtures of four per well; inhibition, % at 7.6 µM; hit rate 0.02% among 120,000;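 active = inhibition above 30.3% in the primary screen of four-compound pools, then above 30% when the compound was retested; inconclusive = passed the primary limit but could not be retested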;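 note: compounds exposed to preformed 24 h biofilms for 48 h; 0% = untreated biofilm control and 100% = clotrimazole plus chlorhexidine kill blank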
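Test system: C. albicans CAF4-2 wild-type biofilms; buffer or medium: RPMI/MOPS medium, pH 7.0; schedule: 24 h biofilm formation, then 48 h compound exposure, 37 °C; detection: Alamar Blue fluorescence; measure: percent inhibition of biofilm viability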
RGS4-Gao reg: modulates binding of RGS4 to human Galphao; P09471; Multiplexed bead flow cytometry; actives lie on both sides; binding response (% of control), % at 10 µM; hit rate 0.33% among 220,000; in the data active = binding response below about 49% or above about 150%; inactive = in between;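 note: fluorescent Galphao activated with aluminum fluoride binding bead-coupled RGS4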
RGS8-Gao reg: human RGS8-Galphao interaction regulation | multiplexed bead flow cytometry, RGS8-Galphao binding; actives lie on both sides | hit rate 0.34% among 220,000 | AID 1423 | P09471 | response (percent of control binding), % at 10 µM; in the data active = response below about 60% or above about 140%; inactive = in between;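 note: Galphao activated as the GDP aluminium fluoride complex binding bead-coupled RGS8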
RGS4-Gao HTS: modulates binding between human RGS4 and Galphao; multiplexed bead flow cytometry, RGS–Galpha-o binding; AID 1504; hit rate 99% among 1,600; shares compounds with RGS16-Gao; RGS4–Galpha-o binding response, % at 10 µM;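 note: fluorescently labeled Galpha-o bound to GDP with aluminium fluoride binding biotinylated RGS beads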
Avidin counter: counter-screen: compounds disrupting biotin binding to avidin beads; shares compounds with RGS16-Gao; streptavidin beads, fluorescein-biotin binding, flow cytometry; inhibition, % at 10 µM; 1,700 tested, under 10 active;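 active = inhibition above 50%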;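 note: median green fluorescence of gated singlet beads compared with DMSO control wells; 0% = DMSO wells and 100% = complete loss of bead fluorescence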
RGS8-Gao single: RGS8-Galphao interaction regulation, single point confirmation. shares compounds with RGS16-Gao. bead-based flow cytometry RGS8-Galphao binding, fluorescence; actives lie on both sides. binding response (% of control), % at 10 µM. hit rate 3% among 1,700. AID 1836; in the data active = binding response below about 72% or above about 130%; inactive = in between;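 note: Galphao activated as GDP AlF4 complex before binding bead RGS8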
RGS7-Gao confirm: confirmation of regulators of human RGS7-Galphao interaction; AID 1837; shares compounds with RGS16-Gao; hit rate 7.8% among 1,700; bead-based flow cytometry RGS7-Galphao binding; actives lie on both sides; response (percent of control binding), % at 10 µM; in the data active = response below about 75% or above about 130%; inactive = in between;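 note: fluorescent Galphao activated with GDP and aluminum fluoride binding bead-coupled RGS7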
RGS16-Gao conf: confirmation of regulators of human RGS16-Galphao interaction; shares compounds with RGS16-Gao; hit rate 4% among 1,700; bead-based flow cytometry, RGS16-Galphao binding; actives lie on both sides; AID 1838; response (% of control binding), % at 10 µM; in the data active = response below about 74% or above about 130%; inactive = in between;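 note: Galphao activated as the GDP aluminium fluoride complex binding bead-coupled RGS16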
RGS4-Gao single: confirmation of regulators of human RGS4-Galphao interaction. shares compounds with RGS16-Gao. RGS4-Galphao binding, multiplexed bead flow cytometry; actives lie on both sides. AID 1840. binding response (% of control), % at 10 µM. hit rate 4% among 1,700; in the data active = binding response below about 74% or above about 130%; inactive = in between
RGS19-Gao conf: RGS19-Galphao interaction regulation, single point confirmation. shares compounds with RGS16-Gao. bead-based flow cytometry RGS19-Galphao binding; actives lie on both sides. response (percent of control binding), % at 10 µM. hit rate 5% among 1,700; in the data active = response below about 50% or above about 160%; inactive = in between;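 note: 100% = no compound control and 0% = blank background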
Active calls of the source: *; [ ] = remark or other dose. Most compounds without a hit are left out; they make up all but 0.74% or so of the library. Unless noted, the rule behind the calls is not given here.

`CCNc1nc(N)c(C(=C(C#N)C#N)c2ccccc2)s1` gave RGS7-Gao 92, RGS16-Gao 92, RGS4-Gao reg 93 and RGS8-Gao reg 97.
Screening O=C(Nc1ccc(S(=O)(=O)N2CCOCC2)cc1)c1ccc(Cl)cc1 returned RGS7-Gao inconclusive, RGS16-Gao 99, Biofilm kill mix 22, RGS4-Gao reg 98 and RGS8-Gao reg 98.
Screening COc1ccc(-c2nnc(SCC(=O)NC3CCCc4ccccc43)n2N)cc1 (stereo unspecified) returned RGS7-Gao 99, RGS16-Gao 105, Biofilm kill mix 9, RGS4-Gao reg 101 and RGS8-Gao reg 101.
`CCSc1nnc(Nc2ccccc2)s1` gave RGS7-Gao 25*, RGS16-Gao 21*, RGS4-Gao reg 15*, RGS8-Gao reg 42*, Avidin counter -1, RGS8-Gao single 101, RGS7-Gao confirm 92, RGS16-Gao conf 101, RGS4-Gao single 96 and RGS19-Gao conf 99.
`O=C(CCn1c(=S)oc2ccccc21)Nc1cccc(O)c1` gave RGS7-Gao 9.9*, RGS16-Gao 12*, Biofilm kill mix 12, RGS4-Gao reg 22*, RGS8-Gao reg 15*, Avidin counter 0, RGS8-Gao single 99, RGS7-Gao confirm 102, RGS16-Gao conf 97, RGS4-Gao single 99 and RGS19-Gao conf 104.
For C=CCn1c(Cc2c[nH]c3ccccc23)n[nH]c1=S the results were RGS7-Gao 100, RGS16-Gao 103, RGS4-Gao reg 100 and RGS8-Gao reg 102.
For COc1cc2[nH]c(Cl)c([N+](=O)[O-])c2cc1OC the results were RGS7-Gao inconclusive, RGS16-Gao 92, Biofilm kill mix 17, RGS4-Gao reg 94 and RGS8-Gao reg 92.
CC(C)c1ccccc1NC1=CC(=O)CC(C)(C)C1 was read as RGS7-Gao 96, RGS16-Gao 105, Biofilm kill mix 0, RGS4-Gao reg 95 and RGS8-Gao reg 101.

High-throughput results as filed in PubChem.
